In ChEMBL document CHEMBL4715736, “Identification of anticancer agents based on the thieno[2,3-b]pyridine and 1H-pyrazole molecular scaffolds” (2016):

Tested on: SF-295
Test: Growth inhibition of human SF-295 cells assessed as cell growth at 10 uM incubated for 48 hrs by sulforhodamine B assay relative to control
Format: functional
Conditions: read-out: Activity
In short: (§1)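 Run by the NCI Developmental Therapeutics Program as part of its 60-line human tumour panel. Each compound tested at a single 10 µM dose. Growth expressed as % relative to untreated control cells (100%).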

SMILES	growth at 10 µM [%]
CC1(C)CCc2cc(-c3ccn(S(=O)(=O)c4ccc(Cl)cc4Cl)n3)ccc2O1	94.4

Tested on: MOLT-4
Test: Growth inhibition of human MOLT-4 cells assessed as cell growth at 10 uM incubated for 48 hrs by sulforhodamine B assay relative to control
Format: functional
Conditions: read-out: Activity
In short: (§2)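 Submitted to the NCI Developmental Therapeutics Program for the NCI60 human tumour cell line panel. First screen at a single 10 µM concentration. Read-out is growth relative to untreated control cells set at 100%.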

SMILES	growth at 10 µM [%]
CC1(C)CCc2cc(-c3ccn(S(=O)(=O)c4ccc(Cl)cc4Cl)n3)ccc2O1	84.8

Tested on: UACC-62
Test: Growth inhibition of human UACC-62 cells assessed as cell growth at 10 uM incubated for 48 hrs by sulforhodamine B assay relative to control
Format: functional
Conditions: read-out: Activity
In short: as §1

SMILES	growth at 10 µM [%]
CC1(C)CCc2cc(-c3ccn(S(=O)(=O)c4ccc(Cl)cc4Cl)n3)ccc2O1	72.6

Tested on: NCI-H460
Test: Growth inhibition of human NCI-H460 cells assessed as cell growth at 10 uM incubated for 48 hrs by sulforhodamine B assay relative to control
Format: functional
Conditions: read-out: Activity
In short: as §2

SMILES	growth at 10 µM [%]
CC1(C)CCc2cc(-c3ccn(S(=O)(=O)c4ccc(Cl)cc4Cl)n3)ccc2O1	95.6

Tested on: A549
Test: Growth inhibition of human A549/ATCC cells assessed as cell growth at 10 uM incubated for 48 hrs by sulforhodamine B assay relative to control
Format: functional
Conditions: read-out: Activity
In short: (§3)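 NCI Developmental Therapeutics Program NCI60 panel. Compounds that were active in the 10 µM one-dose screen went on to dose–response testing. Growth at each concentration is expressed relative to untreated control (100%). GI50 (concentration giving 50% of maximal inhibition of proliferation) and TGI (concentration giving total growth inhibition) were derived from the curves.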

SMILES	growth at 10 µM [%]
CC1(C)CCc2cc(-c3ccn(S(=O)(=O)c4ccc(Cl)cc4Cl)n3)ccc2O1	83.7

Tested on: OVCAR-3
Test: Growth inhibition of human OVCAR-3 cells assessed as cell growth at 10 uM incubated for 48 hrs by sulforhodamine B assay relative to control
Format: functional
Conditions: read-out: Activity
In short: as §1

SMILES	growth at 10 µM [%]
CC1(C)CCc2cc(-c3ccn(S(=O)(=O)c4ccc(Cl)cc4Cl)n3)ccc2O1	101

Tested on: NCI-H226
Test: Growth inhibition of human NCI-H226 cells assessed as cell growth at 10 uM incubated for 48 hrs by sulforhodamine B assay relative to control
Format: functional
Conditions: read-out: Activity
In short: as §2

SMILES	growth at 10 µM [%]
CC1(C)CCc2cc(-c3ccn(S(=O)(=O)c4ccc(Cl)cc4Cl)n3)ccc2O1	87

Tested on: A498
Test: Growth inhibition of human A498 cells assessed as cell growth at 10 uM incubated for 48 hrs by sulforhodamine B assay relative to control
Format: functional
Conditions: read-out: Activity
In short: as §3

SMILES	growth at 10 µM [%]
CC1(C)CCc2cc(-c3ccn(S(=O)(=O)c4ccc(Cl)cc4Cl)n3)ccc2O1	68.9

Tested on: HOP-62
Test: Growth inhibition of human HOP-62 cells assessed as cell growth at 10 uM incubated for 48 hrs by sulforhodamine B assay relative to control
Format: functional
Conditions: read-out: Activity
In short: as §2

SMILES	growth at 10 µM [%]
CC1(C)CCc2cc(-c3ccn(S(=O)(=O)c4ccc(Cl)cc4Cl)n3)ccc2O1	105

Tested on: CCRF-CEM
Test: Growth inhibition of human CCRF-CEM cells assessed as cell growth at 10 uM incubated for 48 hrs by sulforhodamine B assay relative to control
Format: functional
Conditions: read-out: Activity
In short: as §3

SMILES	growth at 10 µM [%]
CC1(C)CCc2cc(-c3ccn(S(=O)(=O)c4ccc(Cl)cc4Cl)n3)ccc2O1	62.4

Tested on: UACC-257
Test: Growth inhibition of human UACC-257 cells assessed as cell growth at 10 uM incubated for 48 hrs by sulforhodamine B assay relative to control
Format: functional
Conditions: read-out: Activity
In short: as §1

SMILES	growth at 10 µM [%]
CC1(C)CCc2cc(-c3ccn(S(=O)(=O)c4ccc(Cl)cc4Cl)n3)ccc2O1	97.1

Tested on: MDA-MB-468
Test: Growth inhibition of human MDA-MB-468 cells assessed as cell growth at 10 uM incubated for 48 hrs by sulforhodamine B assay relative to control
Format: functional
Conditions: read-out: Activity
In short: as §2

SMILES	growth at 10 µM [%]
CC1(C)CCc2cc(-c3ccn(S(=O)(=O)c4ccc(Cl)cc4Cl)n3)ccc2O1	81.5

Tested on: HCT-15
Test: Growth inhibition of human HCT-15 cells assessed as cell growth at 10 uM incubated for 48 hrs by sulforhodamine B assay relative to control
Format: functional
Conditions: read-out: Activity
In short: as §2

SMILES	growth at 10 µM [%]
CC1(C)CCc2cc(-c3ccn(S(=O)(=O)c4ccc(Cl)cc4Cl)n3)ccc2O1	91

Tested on: HL-60(TB)
Test: Growth inhibition of human HL-60(TB) cells assessed as cell growth at 10 uM incubated for 48 hrs by sulforhodamine B assay relative to control
Format: functional
Conditions: read-out: Activity
In short: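 Screened by the NCI Developmental Therapeutics Program on its panel of 60 human tumour cell lines. Compounds were first tested at a single 10 µM dose, and compounds active there went to dose-response curves. Growth is expressed relative to untreated control (100%). GI50 (50% of maximal proliferation inhibition) and TGI (total growth inhibition) were derived from the dose-response data.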

SMILES	growth at 10 µM [%]
CC1(C)CCc2cc(-c3ccn(S(=O)(=O)c4ccc(Cl)cc4Cl)n3)ccc2O1	102

Tested on: NCI-H322M
Test: Growth inhibition of human NCI-H322M cells assessed as cell growth at 10 uM incubated for 48 hrs by sulforhodamine B assay relative to control
Format: functional
Conditions: read-out: Activity
In short: as §2

SMILES	growth at 10 µM [%]
CC1(C)CCc2cc(-c3ccn(S(=O)(=O)c4ccc(Cl)cc4Cl)n3)ccc2O1	90.5

Tested on: SF-539
Test: Growth inhibition of human SF-539 cells assessed as cell growth at 10 uM incubated for 48 hrs by sulforhodamine B assay relative to control
Format: functional
Conditions: read-out: Activity
In short: as §1

SMILES	growth at 10 µM [%]
CC1(C)CCc2cc(-c3ccn(S(=O)(=O)c4ccc(Cl)cc4Cl)n3)ccc2O1	103

Tested on: MDA-MB-435
Test: Growth inhibition of human MDA-MB-435 cells assessed as cell growth at 10 uM incubated for 48 hrs by sulforhodamine B assay relative to control
Format: functional
Conditions: read-out: Activity
In short: as §2

SMILES	growth at 10 µM [%]
CC1(C)CCc2cc(-c3ccn(S(=O)(=O)c4ccc(Cl)cc4Cl)n3)ccc2O1	95.7

Tested on: SN12C
Test: Growth inhibition of human SN12C cells assessed as cell growth at 10 uM incubated for 48 hrs by sulforhodamine B assay relative to control
Format: functional
Conditions: read-out: Activity
In short: as §1

SMILES	growth at 10 µM [%]
CC1(C)CCc2cc(-c3ccn(S(=O)(=O)c4ccc(Cl)cc4Cl)n3)ccc2O1	89.6

Tested on: NCI/ADR-RES
Test: Growth inhibition of human NCI/ADR-RES cells assessed as cell growth at 10 uM incubated for 48 hrs by sulforhodamine B assay relative to control
Format: functional
Conditions: read-out: Activity
In short: as §2

SMILES	growth at 10 µM [%]
CC1(C)CCc2cc(-c3ccn(S(=O)(=O)c4ccc(Cl)cc4Cl)n3)ccc2O1	96.1

Tested on: M14
Test: Growth inhibition of human M14 cells assessed as cell growth at 10 uM incubated for 48 hrs by sulforhodamine B assay relative to control
Format: functional
Conditions: read-out: Activity
In short: as §2

SMILES	growth at 10 µM [%]
CC1(C)CCc2cc(-c3ccn(S(=O)(=O)c4ccc(Cl)cc4Cl)n3)ccc2O1	85.9

Tested on: SNB-75
Test: Growth inhibition of human SNB-75 cells assessed as cell growth at 10 uM incubated for 48 hrs by sulforhodamine B assay relative to control
Format: functional
Conditions: read-out: Activity
In short: as §1

SMILES	growth at 10 µM [%]
CC1(C)CCc2cc(-c3ccn(S(=O)(=O)c4ccc(Cl)cc4Cl)n3)ccc2O1	97.4

Tested on: IGROV-1
Test: Growth inhibition of human IGROV-1 cells assessed as cell growth at 10 uM incubated for 48 hrs by sulforhodamine B assay relative to control
Format: functional
Conditions: read-out: Activity
In short: as §2

SMILES	growth at 10 µM [%]
CC1(C)CCc2cc(-c3ccn(S(=O)(=O)c4ccc(Cl)cc4Cl)n3)ccc2O1	94.5

Tested on: PC-3
Test: Growth inhibition of human PC-3 cells assessed as cell growth at 10 uM incubated for 48 hrs by sulforhodamine B assay relative to control
Format: functional
Conditions: read-out: Activity
In short: as §1

SMILES	growth at 10 µM [%]
CC1(C)CCc2cc(-c3ccn(S(=O)(=O)c4ccc(Cl)cc4Cl)n3)ccc2O1	62.3

Tested on: Hs-578T
Test: Growth inhibition of human Hs-578T cells assessed as cell growth at 10 uM incubated for 48 hrs by sulforhodamine B assay relative to control
Format: functional
Conditions: read-out: Activity
In short: as §2

SMILES	growth at 10 µM [%]
CC1(C)CCc2cc(-c3ccn(S(=O)(=O)c4ccc(Cl)cc4Cl)n3)ccc2O1	98.8

Tested on: HOP-92
Test: Growth inhibition of human HOP-92 cells assessed as cell growth at 10 uM incubated for 48 hrs by sulforhodamine B assay relative to control
Format: functional
Conditions: read-out: Activity
In short: as §2

SMILES	growth at 10 µM [%]
CC1(C)CCc2cc(-c3ccn(S(=O)(=O)c4ccc(Cl)cc4Cl)n3)ccc2O1	57.1

Tested on: SK-MEL-28
Test: Growth inhibition of human SK-MEL-28 cells assessed as cell growth at 10 uM incubated for 48 hrs by sulforhodamine B assay relative to control
Format: functional
Conditions: read-out: Activity
In short: as §1

SMILES	growth at 10 µM [%]
CC1(C)CCc2cc(-c3ccn(S(=O)(=O)c4ccc(Cl)cc4Cl)n3)ccc2O1	102

Tested on: U-251
Test: Growth inhibition of human U-251 cells assessed as cell growth at 10 uM incubated for 48 hrs by sulforhodamine B assay relative to control
Format: functional
Conditions: read-out: Activity
In short: as §1

SMILES	growth at 10 µM [%]
CC1(C)CCc2cc(-c3ccn(S(=O)(=O)c4ccc(Cl)cc4Cl)n3)ccc2O1	87.9

Tested on: HCT-116
Test: Growth inhibition of human HCT-116 cells assessed as cell growth at 10 uM incubated for 48 hrs by sulforhodamine B assay relative to control
Format: functional
Conditions: read-out: Activity
In short: as §2

SMILES	growth at 10 µM [%]
CC1(C)CCc2cc(-c3ccn(S(=O)(=O)c4ccc(Cl)cc4Cl)n3)ccc2O1	73.6

Tested on: OVCAR-5
Test: Growth inhibition of human OVCAR-5 cells assessed as cell growth at 10 uM incubated for 48 hrs by sulforhodamine B assay relative to control
Format: functional
Conditions: read-out: Activity
In short: as §1

SMILES	growth at 10 µM [%]
CC1(C)CCc2cc(-c3ccn(S(=O)(=O)c4ccc(Cl)cc4Cl)n3)ccc2O1	97.5

Tested on: SK-MEL-5
Test: Growth inhibition of human SK-MEL-5 cells assessed as cell growth at 10 uM incubated for 48 hrs by sulforhodamine B assay relative to control
Format: functional
Conditions: read-out: Activity
In short: as §1

SMILES	growth at 10 µM [%]
CC1(C)CCc2cc(-c3ccn(S(=O)(=O)c4ccc(Cl)cc4Cl)n3)ccc2O1	97.3

Tested on: KM12
Test: Growth inhibition of human KM12 cells assessed as cell growth at 10 uM incubated for 48 hrs by sulforhodamine B assay relative to control
Format: functional
Conditions: read-out: Activity
In short: as §2

SMILES	growth at 10 µM [%]
CC1(C)CCc2cc(-c3ccn(S(=O)(=O)c4ccc(Cl)cc4Cl)n3)ccc2O1	92.9

Tested on: Malme-3M
Test: Growth inhibition of human Malme-3M cells assessed as cell growth at 10 uM incubated for 48 hrs by sulforhodamine B assay relative to control
Format: functional
Conditions: read-out: Activity
In short: as §2

SMILES	growth at 10 µM [%]
CC1(C)CCc2cc(-c3ccn(S(=O)(=O)c4ccc(Cl)cc4Cl)n3)ccc2O1	85.1

Tested on: UO-31
Test: Growth inhibition of human UO-31 cells assessed as cell growth at 10 uM incubated for 48 hrs by sulforhodamine B assay relative to control
Format: functional
Conditions: read-out: Activity
In short: as §1

SMILES	growth at 10 µM [%]
CC1(C)CCc2cc(-c3ccn(S(=O)(=O)c4ccc(Cl)cc4Cl)n3)ccc2O1	73.3
